# According to the RNAGym collection of RNA variant scans (doi:10.1126/science.aae0568):
# Fewer inactive variants are shown than the library holds.
# B1: tRNA (parent)
# chain: GUUCCGUUGGCGUAAUGGUAACGCGUCUCCCUCCUAAGGAGAAGACUGCGGGUUCGAGUCCCGUACGGAACG
# Variants of: B1
# Assay: yeast fitness relative to wild type (ratio to wild type); higher = fitter; tRNA-Arg(CCU), competitive growth, 37 C, YPD
# Method in brief: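 A pool of Saccharomyces cerevisiae strains, each with a tRNA-Arg(CCU) gene variant at the native genomic locus, was competed in YPD at 37°C for 24 hours across six parallel replicates. The variants had been chemically synthesised at a 3% per-site mutation rate over 69 sites, and gene amplicons before and after competition were read by 100-nucleotide paired-end sequencing. Darwinian fitness relative to wild type rested on changes in genotype frequencies. Genotypes required ≥ 100 starting reads, and estimates < 0.5 were set to 0.5.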
row,Variant,yeast fitness
1,GUUCCGUUGGCGUAAUGGUAACGCGUCUCCCUCGUAAGGAGAAGACUGAAGGUUCGAGUCCCGUACGGAACG,≤ 0.5
2,GUUCCGUUGGCGUAAUGGUAACGCGUCUCCCUCGUAAGGAGAAGACUGCGGGUCCGAGUCCCGUACGGAACG,0.569
3,GUUCCGUUGGCGUAAUGGUAACGCGUCUCCCUCGUAACGAGAAGACUGCGGGUUCGAGUCCCGUACGGUACG,0.5
4,GUUCCGUUGGCGUAAUGGUAACGCGUCUCCCUCGUAAGGAGAAGACUGCCGGUUCGAGUCCCGUACGGAACG,≤ 0.5
5,GUUCCGUUGGCGUAAUGGUAACGCGUCUCCCUCGUAAGGAGAAGACUGCGGGUUAGAGUCCCGUACGGAACG,≤ 0.5
6,GUUCCGUUGGCGUAAUGGUAACGCGUCUCCCUCGUAAGAAGAAGACUGGGGGUUCGAGUCUCGUACGGAACG,≤ 0.5
7,GUUCCGUUGGCGUAAUGGUAACGCGUCUCCCUCGUAAGGAGAACACUGCGGGUUCGACUCCCGUACGUAACG,≤ 0.5
8,GUUCCGUUGGCGUAAUGGUAACGCGUCUCCCUCGUAACGUGAAGACUCGGGGUUCGAGUCCCGUACGGAACG,≤ 0.5
9,GUUCCGUUGGCGUAAUGGUAACGCGUCUCCCUCGUAACGAGAAGACUGCGGGUUCGAGUCCCGUACGCAACG,0.582
10,GUUCCGUUGGCGUAAUGGUAACGCGUCUCCCUCGUAAGGAGAAGACUGAGGGUUCGAGGCCCGUACGGAACG,0.547
11,GUUCCGUUGGCGUAAUGGUAACGCGUCUCCCUCGUAAGGAGAAGACUGCGGCUUCGAGUGCCGUACGGAACG,≤ 0.5
12,GUUCCGUUGGCGUAAUGGUAACGCGUCUCCCUCUUGAGGAAAAGACAGCGGGUUCGACUCCCCUACAGAACG,≤ 0.5
13,GUUCCGUUGGCGUAAUGGUAACGCGUCUCCCUCGUAAGGAGAAGACUGCGGGUUCGAGUCCCGUACGAAACG,0.586
14,GUUCCGUUGGCGUAAUGGUAACGCGUCUCCCUCGUAAGGAGAAGACUGCGGGUUCGAGUCCCGUACGCAACG,0.603
15,GUUCCGUUGGCGUAAUGGUAACGCGUCUCCCUCGUAAGGAGAAGACUGCGGGUUCGAGUCCCGUACCGAACG,0.604
16,GUUCCGUUGGCGUAAUGGUAACGCGUCUCCCUCGUAAGGACAAGACUGCGGGUUCGAGUACCGUACGGAACG,0.607
17,GUUCCGUUGGCGUAAUGGUAACGCGUCUCCCUCGUAAGGAGAAGACUGCGGGUUCGAGUCCCGUAUGGAACG,0.634
18,GUUCCGUUGGCGUAAUGGUAACGCGUCUCCCUCGUAACGAGAAGACUGCGGGUUCGAGUCCCGUACGGAGCG,≤ 0.5
19,GUUCCGUUGGCGUAAUGGUAACGCGUCUCCCUCGUAAGGAGAAGAUUGCGGGUUCGUGUGCCGUCCGGAACG,≤ 0.5

row,Variant,yeast fitness
1,GUUCCGUUGGCGUAAUGGUAACGCGUCUCCCUCGUAAGGAGAAGACUGCGGGUUGGAGCUCCGUACGGAACG,≤ 0.5
2,GUUCCGUUGGCGUAAUGGUAACGCGUCUCCCUCGUAAGGAGAAGACCGUGGGUUCGAGUCCCGUACGGAACG,0.638
3,GUUCCGUUGGCGUAAUGGUAACGCGUCUCCCUCUUAGGGAGAAGUCUGAGGGUUCGAGUCCCGUACGGAACG,≤ 0.5
4,GUUCCGUUGGCGUAAUGGUAACGCGUCUCCCUCGUAAGGAGAAGACUCCGGGUUCGAGUCCCGUAUGGAACG,0.562
5,GUUCCGUUGGCGUAAUGGUAACGCGUCUCCCUCGUAAGGAGAAGACUGCGGGCUCGAGUCCCGUACGGAACG,0.578
6,GUUCCGUUGGCGUAAUGGUAACGCGUCUCCCUCGUAAGGAGAAGACUGCGGGUUCGAGUCUCGUAUGGAACG,0.538
7,GUUCCGUUGGCGUAAUGGUAACGCGUCUCCCUCGGAAGAAGAAGACUGCGGGUUCGAGUCCCGUACGGAACG,0.593
8,GUUCCGUUGGCGUAAUGGUAACGCGUCUCCCUCGUAAGAAGAAGACUGCCGGUUCGAGUCCCGUACGGAACG,≤ 0.5
9,GUUCCGUUGGCGUAAUGGUAACGCGUCUCCCUCGUAAGGAGAAGACUGCCGGUUCCAGUCCCGUACGGAACG,≤ 0.5
10,GUUCCGUUGGCGUAAUGGUAACGCGUCUCCCUCGUAAGGAGAAGACUGCCGGUUGGAGUCCCGUACGGAACG,0.59
11,GUUCCGUUGGCGUAAUGGUAACGCGUCUCCCUCGGAAGGUGGAGACUGCGGGUUCGAGUCGCGUACGGAACG,≤ 0.5
12,GUUCCGUUGGCGUAAUGGUAACGCGUCUCCCUCGAAAGGAGAAGACUGCGGGUUCGAGUCCCCUACGGAACG,≤ 0.5
13,GUUCCGUUGGCGUAAUGGUAACGCGUCUCCCUCGUAAGGAGAAGACUGCGCGCUCGAGUCCCGUACGGAACG,0.616
14,GUUCCGUUGGCGUAAUGGUAACGCGUCUCCCUCGUAAGGAGAAGACUGCGGGUUAGAGUCCCGUACGAAACG,≤ 0.5
15,GUUCCGUUGGCGUAAUGGUAACGCGUCUCCCUCGUAAGGAGAAGACUCCGGGUUCGAGCCCCGUACGGAACG,0.712
16,GUUCCGUUGGCGUAAUGGUAACGCGUCUCCCUCGUAAGGAGAAGACUGGGGGUUCGAGUCCCGUGCGGAACG,≤ 0.5
17,GUUCCGUUGGCGUAAUGGUAACGCGUCUCCCUCGUAAGGAGAAGACUGCGGGUUCGAGACCCGUACGGAACG,0.538
18,GUUCCGUUGGCGUAAUGGUAACGCGUCUCCCUCGUAAGGAGAAGACUGCGGGUUCGAGGCCCGUACGGAACG,0.534
